# From ChEMBL document CHEMBL1135437, “Novel, non-acylguanidine-type Na(+)/H(+) exchanger inhibitors: synthesis and pharmacology of 5-tetrahydroquinolinylidene aminoguanidine derivatives” (J Med Chem, 2002)
# How the values were obtained:
# [1] = tested on: Rattus norvegicus; assay: In vivo inhibitory effect on the myocardial infarct size of ischemia-reperfusion injury model of rat. Administered intravenously 5 min before occlusion.; format: functional, Myocardium
# Outline: (§1)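 Male Wistar rats (11–12 weeks), anesthetized; left coronary artery occluded 1 h, then reperfused 24 h. Dose 0.1 or 0.3 mg/kg iv, 5 min before occlusion. Area at risk stained with 1% Evans blue; six left-ventricle slices stained with 1% TTC, 37 °C, 10 min. Infarct size expressed as % of area at risk by weight. n = 5–7.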
# [2] = in vitro inhibition against NHE to inhibit the acid induced swelling in human platelets by 50%; format: functional
# Outline: (§2)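 Platelet-rich plasma from forearm-vein blood of normal adult men, adjusted to 10 × 10^4/µL. Compound in DMSO added 3 min before sodium propionate buffer (135 mM, pH 6.7, 37 °C), final DMSO 1%. Light transmission at 550 nm recorded; maximum upstroke velocity in the first minute used. 100% inhibition defined by vehicle vs HOE-642 (10^-5 M). IC50 = 50% inhibition of swelling; triplicate experiments.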
# [3] = tested on: Rattus norvegicus; assay: In vivo inhibitory effect on the Myocardial Infarct size of Ischemia-Reperfusion Injury model of rat. Administered intravenously […].; format: functional, Myocardium; settings: in the assay text read “5 min before” for “2 hr before”
# [4] = tested on: Rattus norvegicus; assay: In vivo inhibitory effect on the Myocardial Infarct size of Ischemia-Reperfusion Injury model of rat. Administered intravenously 5 min before occlusion.; format: functional, Myocardium; outline: as §1
# [5] = In vitro inhibition of acid induced swelling in rat platelets by 50% as a measure of NHE inhibition; format: functional
# Outline: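 Platelet-rich plasma from male Wistar rats (13–15 weeks), diluted in saline to 40 × 10^4/µL. Compound in DMSO added 3 min before sodium propionate buffer (135 mM, pH 6.7, 37 °C), final DMSO 1%. Swelling read as the change in 550 nm light transmission 1 min later, corrected with platelet-poor plasma. 100% inhibition defined by vehicle vs HOE-642 (10^-5 M). IC50 from triplicate experiments.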
# [6] = tested on: Rattus norvegicus; assay: In vivo inhibitory effect on the myocardial infarct size of ischemia-reperfusion injury model of rat administered intravenously 5 min before occlusion; format: functional, Myocardium; outline: as §1
# [7] = In vitro inhibition against Na+/H+ exchanger(NHE) by measuring its ability to inhibit the acid induced swelling in human platelets by 50%; format: functional; outline: as §2
Structure (SMILES),IC50 [2] [nM],Inhibition [5] [%],other results
CS(=O)(=O)O.CS(=O)(=O)O.Cc1ccnc2c1/C(=N/N=C(N)N)C[C@H](c1ccccc1Cl)C2,9,,Inhibition [1]: 44%
CS(=O)(=O)O.CS(=O)(=O)O.Cc1ccc(F)cc1[C@H]1C/C(=N\N=C(N)N)c2c(C)ccnc2C1,13,,Inhibition [3]: 33%
CS(=O)(=O)O.CS(=O)(=O)O.Cc1ccnc2c1/C(=N/N=C(N)N)C[C@H](c1cc(Cl)sc1Cl)C2,7,,Inhibition [4]: 43%
Cc1ccnc2c1/C(=N/N=C(N)N)CC(c1ccccn1)C2.Cl.Cl (stereo unspecified),,23,
Cc1ccnc2c1/C(=N/N=C(N)N)CC(c1c(Cl)cccc1Cl)C2.Cl.Cl (stereo unspecified),,23,
Cc1ccnc2c1/C(=N/N=C(N)N)CC(c1ccncc1)C2.Cl.Cl (stereo unspecified),,25,
CC(C)c1ccc(C(=O)N=C(N)N)cc1S(C)(=O)=O [CARIPORIDE],,,Inhibition [6]: 28%; IC50 [7]: 210 nM
